Test results as given in article PMC3545439 (Investigational new drugs, 2010).
Like-named read-outs stand apart in the source and are kept apart here.

Legend:
[1] = Flavopiridol plasma pharmacokinetics in patients; assay type: in vivo, human
[2] = test system: patients with advanced solid tumors; experiment: Phase I dose escalation: toxicity; assay type: in vivo, human
Method in brief: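 Open-label, non-randomized 3+3 escalation in groups of 3–6, outpatient, with no intra-patient escalation. […] DLT was grade 4 hematologic or grade 3–4 non-hematologic toxicity (including diarrhea despite prophylaxis), or delay allowing fewer than 2 treatments in weeks 1–3. MTD was one level below the dose at which ≥2 patients had first-cycle DLT.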

[3] = Vorinostat serum pharmacokinetics in patients; assay type: in vivo, human
[4] = cited from earlier work
[5] = cited from earlier work; remark: listed apart in the source
[6] = test system: patients; settings: PO daily × 3 days, every 14 days, with infusional fluorouracil and leucovorin; cited from earlier work

Compound	Cmax ([1]; human, plasma, intravenous) [µM]	patients achieving flavopiridol Cmax of ≥2 μM ([1]; patients tested (20)) [%]	maximum tolerated dose (MTD), flavopiridol ([2]; 21-d schedule, bolus over 1 hr days 2 and 9, with vorinostat 600 mg/d) [mg/m^2]	maximum tolerated dose (MTD), flavopiridol ([2]; 28-d schedule, split dose days 2 and 16, with vorinostat 800 mg/d)	patients achieving vorinostat Cmax ≥2.5 μM ([3]; 800 mg dose level (MTD)) [%]	increase of vorinostat Cmax by flavopiridol ([3]; cycle 1 versus cycle −1, all patients, 95% CI 11%–43%) [%]	maximum tolerated dose (MTD) of vorinostat ([2]; 21-d schedule: days 1–3 and 8–10, with flavopiridol 60 mg/m^2 over 1 hr days 2 and 9) [mg/day]	maximum tolerated dose (MTD) of vorinostat ([2]; 28-d schedule: days 1–3 and 15–17, with split-dose flavopiridol days 2 and 16) [mg/day]	vorinostat level that enhances chemotherapy in vitro [4] [µM]	Cmax ([5]; read-out: average Cmax, vorinostat in combination with carboplatin and paclitaxel or FOLFOX) [µM]	Cmax ([5]; standard dose 400 mg PO daily continuously) [µM]	Cmax ([5]; vorinostat 900 mg/m^2 IV daily × 3 days every 3 weeks) [µM]	MTD of vorinostat [6]
CN1CC[C@H](c2c(O)cc(O)c3c(=O)cc(-c4ccccc4Cl)oc23)[C@H](O)C1 [flavopiridol]	3.92	90	60	30 mg/m^2 over 30 min followed by 30 mg/m^2 over 4 h									
O=C(CCCCCCC(=O)Nc1ccccc1)NO [vorinostat, suberoylanilide hydroxamic acid]					86	27	600	800	> 2.5	< 2	~2.5	> 30	1,700 mg
